Laboratory results reported in ChEMBL document CHEMBL1275442, “Pharmacokinetics and tissue distribution of anidulafungin in rats” (Antimicrob Agents Chemother, 2008).

How the values were obtained:
Assay type in all cases: ADME, organism-based
[1] = Cmax in F344 rat plasma at 5 mg/kg, iv administered as single bolus dose after 5 min by HPLC method; set-up: dose 5 mg/kg, route intravenous
Procedure, shortened: (§1)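 Male F344 rats, 10–11 weeks, 223.6–243.8 g, given one IV dose of [¹⁴C]anidulafungin, 5 mg/kg, over about 5 min. Tissues and blood sampled at 0.083–72 h (n = 3 rats per time). Parent drug measured by HPLC; LLOQ/ULOQ were 20/5,120 ng/ml for plasma and 220/56,320 ng/g for tissue. Noncompartmental parameters taken from the composite mean profile.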

[2] = test system: Lung; experiment: Drug level in Long Evans rat lung assessed as radioactivity per gram of tissue at 5 mg/kg, iv administered as single bolus dose measured 72 hrs postdose by autoradiography; set-up: dose 5 mg/kg, route intravenous; conditions: in vivo
Procedure, shortened: (§2)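 Male pigmented Long Evans (HsdBlu:LE) rats, 7.5 weeks old, 202 to 217 g, single iv [¹⁴C]anidulafungin; one rat per sampling time. Euthanized by isoflurane and cardiac-puncture exsanguination. Sagittal whole-body sections quantified by phosphorimaging autoradiography, single samples corrected for section thickness across multiple sections per tissue. Concentrations (μg eq/g drug-derived radioactivity) interpolated from least-squares standard curves per scan.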

[3] = test system: Lung; experiment: Tmax in F344 rat lung assessed as total compound-derived radioactivity at 5 mg/kg, iv administered as single bolus dose […]; set-up: dose 5 mg/kg, route intravenous; conditions: in vivo
Procedure, shortened: (§3)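 Male F344 rats, 10 to 11 weeks old and 223.6 to 243.8 g, got one iv dose of [14C]anidulafungin at 5 mg/kg over about 5 min. Blood, CSF, kidney, liver, lung, quadriceps, spleen and skin were sampled predose and at 0.083 to 72 h, 3 rats per time. Total radioactivity (parent plus metabolites) was measured by liquid scintillation counting. Parameters were noncompartmental, from a composite mean profile.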

[4] = Cmax in F344 rat kidney at 5 mg/kg, iv administered as single bolus dose after 30 min by HPLC method; set-up: dose 5 mg/kg, route intravenous; procedure, shortened: as §1
[5] = Cmax in F344 rat liver at 5 mg/kg, iv administered as single bolus dose after 5 min by HPLC method; set-up: dose 5 mg/kg, route intravenous; procedure, shortened: as §1
[6] = test system: Kidney; experiment: Half life in F344 rat kidney assessed as total compound-derived radioactivity at 5 mg/kg, iv administered as single bolus dose […]; set-up: dose 5 mg/kg, route intravenous; conditions: in vivo; procedure, shortened: as §3
[7] = Tmax in F344 rat spleen at 5 mg/kg, iv administered as single bolus dose by HPLC method; set-up: dose 5 mg/kg, route intravenous
Procedure, shortened: (§4)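 F344 males, 10 to 11 weeks old and 223.6 to 243.8 g, got a single 5 mg/kg iv dose of [14C]anidulafungin over about 5 min. Plasma and tissues were collected predose and at 0.083 to 72 h, n = 3 per time point. Parent drug was quantified by HPLC-UV, with LLOQ/ULOQ of 20/5,120 ng/ml in plasma and 220/56,320 ng/g in tissue. Noncompartmental parameters came from a composite mean concentration-time profile.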

[8] = test system: Kidney; experiment: AUC (0 to 24 hrs) in F344 rat kidney at 5 mg/kg, iv administered as single bolus dose; set-up: time < 24 hr, dose 5 mg/kg, route intravenous; conditions: in vivo; procedure, shortened: as §1
[9] = test system: Kidney; experiment: Cmax in F344 rat kidney assessed as total compound-derived radioactivity per gram of tissue at 5 mg/kg, iv administered as single bolus dose after 30 mins by HPLC method; set-up: dose 5 mg/kg, route intravenous; conditions: in vivo, 0.5 h
Procedure, shortened: (§5)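 Same F344 study: single 5 mg/kg IV [¹⁴C]anidulafungin given over about 5 min. Total drug-derived radioactivity (parent plus metabolites) counted by liquid scintillation, in […]. Noncompartmental analysis of the composite mean profile.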

[10] = test system: Blood; experiment: Drug level in Long Evans rat blood assessed as radioactivity per gram of tissue at 5 mg/kg, iv administered as single bolus dose measured 0.5 hrs postdose by autoradiography; set-up: dose 5 mg/kg, route intravenous; conditions: in vivo
Procedure, shortened: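 Male pigmented Long Evans rats, 7.5 weeks, 202–217 g, given one IV dose of [¹⁴C]anidulafungin, 5 mg/kg. Euthanised under isoflurane with cardiac exsanguination, one rat per time. Sagittal whole-body sections quantified by phosphorimaging, corrected for section thickness. Concentrations in μg eq/g interpolated from least-squares standard curves.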

[11] = test system: Blood; experiment: Drug level in Long Evans rat blood assessed as radioactivity per gram of tissue at 5 mg/kg, iv administered as single bolus dose measured 6 hrs postdose by autoradiography; set-up: dose 5 mg/kg, route intravenous; conditions: in vivo; procedure, shortened: as §2
[12] = test system: Liver; experiment: Drug level in Long Evans rat liver assessed as high disposition of radioactivity per gram of tissue at 5 mg/kg, iv administered as single bolus dose measured 168 hrs postdose by autoradiography; set-up: dose 5 mg/kg, route intravenous; conditions: in vivo; procedure, shortened: as §2
[13] = test system: Muscle tissue; experiment: Drug level in Long Evans rat muscle assessed as radioactivity per gram of tissue at 5 mg/kg, iv administered as single bolus dose measured 0.5 hrs postdose by autoradiography; set-up: dose 5 mg/kg, route intravenous; conditions: in vivo; procedure, shortened: as §2
[14] = Tmax in F344 rat plasma at 5 mg/kg, iv administered as single bolus dose by HPLC method; set-up: dose 5 mg/kg, route intravenous; procedure, shortened: as §4
[15] = test system: Blood; experiment: Drug level in Long Evans rat blood assessed as radioactivity per gram of tissue at 5 mg/kg, iv administered as single bolus dose measured 12 hrs postdose by autoradiography; set-up: dose 5 mg/kg, route intravenous; conditions: in vivo; procedure, shortened: as §2
[16] = test system: Cerebrospinal fluid; experiment: Drug level in Long Evans rat cerebrospinal fluid assessed as radioactivity per gram of tissue at 5 mg/kg, iv administered as single bolus dose measured 0.5 hrs postdose by autoradiography; set-up: dose 5 mg/kg, route intravenous; conditions: in vivo; procedure, shortened: as §2
[17] = test system: Lung; experiment: Cmax in F344 rat lung assessed as total compound-derived radioactivity per gram of tissue at 5 mg/kg, iv administered as single bolus dose after 5 mins by HPLC method; set-up: dose 5 mg/kg, route intravenous; conditions: in vivo; procedure, shortened: as §5
[18] = test system: Liver; experiment: Cmax in F344 rat liver assessed as total compound-derived radioactivity per gram of tissue at 5 mg/kg, iv administered as single bolus dose […]; set-up: dose 5 mg/kg, route intravenous; conditions: in vivo; procedure, shortened: as §5
[19] = Drug level in Long Evans rat eye assessed as radioactivity per gram of tissue at 5 mg/kg, iv administered as single bolus dose measured 168 hrs postdose by autoradiography; set-up: dose 5 mg/kg, route intravenous; conditions: in vivo; procedure, shortened: as §2
[20] = Drug level in Long Evans rat eye assessed as radioactivity per gram of tissue at 5 mg/kg, iv administered as single bolus dose measured 24 hrs postdose by autoradiography; set-up: dose 5 mg/kg, route intravenous; conditions: in vivo; procedure, shortened: as §2
[21] = test system: Plasma; experiment: Tmax in F344 rat plasma assessed as total compound-derived radioactivity at 5 mg/kg, iv administered as single bolus dose […]; set-up: dose 5 mg/kg, route intravenous; conditions: in vivo; procedure, shortened: as §3
[22] = Cmax in F344 rat spleen at 5 mg/kg, iv administered as single bolus dose after 30 min by HPLC method; set-up: dose 5 mg/kg, route intravenous; procedure, shortened: as §1
[23] = test system: Muscle tissue; experiment: AUC (0 to infinity) in F344 rat muscle assessed as total compound-derived radioactivity per gram of tissue at 5 mg/kg, iv administered as single bolus dose […]; set-up: time infinity, dose 5 mg/kg, route intravenous; conditions: in vivo; procedure, shortened: as §5
[24] = test system: Spleen; experiment: AUC (0 to infinity) in F344 rat spleen assessed as total compound-derived radioactivity per gram of tissue at 5 mg/kg, iv administered as single bolus dose […]; set-up: time infinity, dose 5 mg/kg, route intravenous; conditions: in vivo; procedure, shortened: as §5
[25] = test system: Liver; experiment: Drug level in Long Evans rat liver assessed as low disposition of radioactivity per gram of tissue at 5 mg/kg, iv administered as single bolus dose measured 6 hrs postdose by autoradiography; set-up: dose 5 mg/kg, route intravenous; conditions: in vivo; procedure, shortened: as §2
[26] = test system: Blood; experiment: Drug level in Long Evans rat blood assessed as radioactivity per gram of tissue at 5 mg/kg, iv administered as single bolus dose measured 24 hrs postdose by autoradiography; set-up: dose 5 mg/kg, route intravenous; conditions: in vivo; procedure, shortened: as §2
[27] = test system: Kidney; experiment: Drug level in Long Evans rat kidney assessed as high disposition of radioactivity per gram of tissue at 5 mg/kg, iv administered as single bolus dose measured 24 hrs postdose by autoradiography; set-up: dose 5 mg/kg, route intravenous; conditions: in vivo; procedure, shortened: as §2

CCCCCOc1ccc(-c2ccc(-c3ccc([14C](=O)N[C@H]4C[C@@H](O)[C@@H](O)NC(=O)[C@@H]5[C@@H](O)[C@@H](C)CN5C(=O)[C@H]([C@@H](C)O)NC(=O)[C@H]([C@H](O)[C@@H](O)c5ccc(O)cc5)NC(=O)[C@@H]5C[C@@H](O)CN5C(=O)[C@H]([C@@H](C)O)NC4=O)cc3)cc2)cc1 [14C-ANIDULAFUNGIN]
Cmax [1]: 5250 ng/mL
Drug uptake [2]: 4.24 ugequiv
Tmax [3]: 4.98 min
Cmax [4]: 16100 ng/g
Cmax [5]: 15900 ng/g
t1/2 [6]: 48.5 h
Tmax [7]: 30 min
AUC [8]: 517.32 µg·h/g
Cmax [9]: 19.63 ugequiv/g
Drug uptake [10]: 6.85 ugequiv
Drug uptake [11]: 5.07 ugequiv
Drug uptake [12]: 4.27 ugequiv
Drug uptake [13]: 3.45 ugequiv
Tmax [14]: 4.98 min
Drug uptake [15]: 2.55 ugequiv
Drug uptake [16]: 5.51 ugequiv
Cmax [17]: 39.29 ugequiv/g
Cmax [18]: 24.28 ugequiv/g
Drug uptake [19]: 0.6 ugequiv
Drug uptake [20]: 2.07 ugequiv
Tmax [21]: 4.98 min
Cmax [22]: 24200 ng/g
AUC [23]: 139.22 ugequiv.hr/g
AUC [24]: 1152.68 ugequiv.hr/g
Drug uptake [25]: 17.68 ugequiv
Drug uptake [26]: 2.27 ugequiv
Drug uptake [27]: 12.57 ugequiv
